Where two headings read alike, the source gives them in different places.
Experiments:
[1] = Urinary excretion of unchanged LSF in mice; assay type: in vivo; conditions: 50 mg/kg i.v., within 4 h, unpublished data
Method in brief: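 Three mice received 50 mg/kg intravenously and were housed in metabolic cages. All urine was collected at 2 and 4 h post-dose with volumes recorded. Unchanged drug was quantified by the chiral HPLC-UV method after validation for murine urine, expressed as percent of dose excreted within 4 h.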

[2] = ref Bursten et al. [1998], cited from earlier work
[3] = assay type: in vivo, male Crl:CD-1 mice
Method in brief: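 Male Crl:CD-1 mice (8–10 weeks, bred in-house) were fasted overnight with water and dosed at 50 mg/kg into the tail vein. 3–4 per time point were exsanguinated up to 60 min. Serum was clotted at room temperature, then spun. Brain, muscle, kidneys, liver, gut and lungs were homogenized 1:4 w/v in 0.1 M PBS. Samples were stored at −80 °C.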

[4] = system: human liver microsomes (CYP3A4, CYP2A6); conditions: biphasic, cited from earlier work
[5] = Human pharmacokinetic study of LSF; assay type: in vivo; conditions: plasma, iv, 3 mg/kg
[6] = ref Nicklasson et al. [2002], cited from earlier work
[7] = PBPK simulation and clearance scaling of LSF to a 70-kg human subject
[8] = mice, ref Wyska et al. [2007], cited from earlier work
[9] = system: human liver microsomes (CYP1A2 and a non-cytochrome P450 enzyme); conditions: biphasic, ref Lee and Slattery [1997]; cited from earlier work
[10] = mice, final PBPK model estimate
[11] = CYP2A6, ref Shin and Slattery [1998]
[12] = CYP3A4, ref Shin and Slattery [1998]

## C[C@@H](O)CCCCn1c(=O)c2c(ncn2C)n(C)c1=O [LSF, (−)-R-1-(5-hydroxyhexyl)-3,7-dimethylxanthine]
[1]
  mean percentage of LSF dose excreted unchanged with urine: 0.71 ± 0.13%
[2]; human subjects, oral 6 mg/kg
  maximum concentration (C max), observed: 226 ± 99.10 ng/mL
  time to C max, observed: 0.53 ± 0.26 h
[2]; humans, oral
  bioavailability: 5.9%
[3]; male, Crl:CD-1, mouse, brain/serum, iv, 50 mg/kg
  Kp: 0.345
[3]; male, Crl:CD-1, mouse, gut/serum, iv, 50 mg/kg
  Kp: 0.892
[3]; male, Crl:CD-1, mouse, intravenous, 50 mg/kg
  clearance: 5.43 mL/min
[3]; male, Crl:CD-1, mouse, iv, 50 mg/kg
  concentration at 60 min: < 1000 ng/mL
[3]; male, Crl:CD-1, mouse, kidneys/serum, iv, 50 mg/kg
  Kp: 0.777
[3]; male, Crl:CD-1, mouse, liver/serum, iv, 50 mg/kg
  Kp: 0.859
[3]; male, Crl:CD-1, mouse, lungs/serum, iv, 50 mg/kg
  Kp: 0.758
[3]; male, Crl:CD-1, mouse, muscle/serum, iv, 50 mg/kg
  Kp: 0.64
[3]; male, Crl:CD-1, mouse, serum, iv, 50 mg/kg
  clearance: 1.44 mL/min
[3]; [10]
  K M (LSF concentration at 50 % of the maximum rate of metabolism): 1.777 µg/mL
  V max (maximum rate of metabolism): 9.644 µg/min
[4]; [11]
  K M, lisofylline diol formation, high K M enzyme: 4230 µM
  V max, lisofylline diol formation, high K M enzyme: 0.429 nmol/min/mg of protein
[4]; [12]
  K M, lisofylline diol formation, low K M enzyme: 23 µM
  V max, lisofylline diol formation, low K M enzyme: 0.0565 nmol/min/mg of protein
[5]
  clearance: 1280 mL/min
[6]; human plasma
  fraction unbound (fu) in human plasma: 0.54
[6]; human
  blood to plasma LSF concentration ratio (CB/Cp): 0.77
[7]; calculated from human liver microsome Vmax/KM data and Eq. 11
  in vivo whole liver intrinsic clearance: 1,545.24 ml/min
[7]; calculated from the in vivo intrinsic clearance (Eq. 12)
  plasma hepatic clearance: 477.54 mL/min
[8]; oral administration
  first-order absorption rate constant (ka): 0.024 min⁻¹
  fraction of the dose absorbed following oral administration (F): 0.16
[8]; oral
  bioavailability: 16%
[9]
  K M, formation of pentoxifylline from LSF, second (high K M) enzyme: 158 µM
  V max, formation of pentoxifylline from LSF, second (high K M) enzyme: 0.928 nmol/min/mg

Reference: PMC4954844 (European Journal of Drug Metabolism and Pharmacokinetics, 2015)
